Measured values: ChEMBL document CHEMBL5257040, “Discovery of VU2957 (Valiglurax): An mGlu4 Positive Allosteric Modulator Evaluated as a Preclinical Candidate for the Treatment of Parkinson's Disease” (ACS Med Chem Lett, 2019)
Active and inactive are the calls of the source. No cut-off for these calls is given here.

How the values were obtained:
[1] = Clearance in Beagle dog plasma at 0.5 mg/kg, iv and measured upto 24 hrs by LC-MS/MS analysis; assay type: ADME, organism-based, Canis lupus familiaris
Summary of the method: (§1)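 Single intravenous doses: mouse 1 mg/kg, SD rat 0.2 mg/kg, beagle dog 0.5 mg/kg, cynomolgus monkey 0.2 mg/kg. Plasma clearance, Vss and elimination half-life came from the plasma profiles. Values are means of two to three animals.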

[2] = AUC in Sprague-Dawley rat at 10 mg/kg, po administered as spray-dried dispersion formulation and measured after 24 hrs by LC-MS/MS analysis; assay type: ADME, organism-based; design: dose 10 mg/kg, time 24 hrs, route po; conditions: in vivo
Summary of the method: (§2)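 Rats were dosed orally at 3, 10 and 30 mg/kg with a spray-dried dispersion of the free base and HPMCP-HP55 polymer (25%/75%), in 30% Dexolve. Total plasma Cmax and AUC were measured, N = 3.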

[3] = Tmax in Sprague-Dawley rat at 3 mg/kg, po and measured upto 24 hrs by LC-MS/MS analysis; assay type: ADME, organism-based; conditions: in vivo
Summary of the method: (§3)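 Single-dose iv and oral PK in separate arms: mouse 1 mg/kg iv / 3 mg/kg po, SD rat 0.2/3, beagle 0.5/3, cynomolgus 0.2/3 mg/kg. Plasma parameters (Vss, Tmax, F) are means of two to three animals per species.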

[4] = Oral bioavailability in CD-1 mouse plasma at 3 mg/kg and measured upto 24 hrs by LC-MS/MS analysis; assay type: ADME, organism-based; summary of the method: as §3
[5] = Tmax in Cynomolgus monkey at 3 mg/kg, po and measured upto 24 hrs by LC-MS/MS analysis; assay type: ADME, organism-based, Macaca fascicularis; conditions: in vivo; summary of the method: as §3
Cytochrome P450 3A4 [6] = molecular target: T1, Cytochrome P450 3A4 (Homo sapiens, UniProt P08684); test: Inhibition of CYP3A4 in human liver microsomes using midazolam as substrate preincubated for 15 mins followed by NADPH addition and measured after 8 mins by LC/MS/MS analysis; assay type: ADME, Microsome
T1 sequence (P08684 whole entry): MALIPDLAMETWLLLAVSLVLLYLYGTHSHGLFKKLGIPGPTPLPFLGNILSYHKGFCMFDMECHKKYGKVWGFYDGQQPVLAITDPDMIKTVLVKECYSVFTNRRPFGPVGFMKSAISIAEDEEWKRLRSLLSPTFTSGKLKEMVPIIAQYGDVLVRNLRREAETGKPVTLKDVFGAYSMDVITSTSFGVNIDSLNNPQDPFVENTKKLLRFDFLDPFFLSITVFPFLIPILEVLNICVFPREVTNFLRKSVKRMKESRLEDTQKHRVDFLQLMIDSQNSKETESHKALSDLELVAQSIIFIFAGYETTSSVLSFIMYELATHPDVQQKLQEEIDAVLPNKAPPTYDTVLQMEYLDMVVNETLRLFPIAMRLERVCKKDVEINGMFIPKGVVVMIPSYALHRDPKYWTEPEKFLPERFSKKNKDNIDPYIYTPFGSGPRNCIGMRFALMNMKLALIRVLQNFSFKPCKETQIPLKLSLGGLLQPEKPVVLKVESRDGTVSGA

[7] = Unbound brain-to-plasma concentration ratio in CD-1 mouse at 1 mg/kg,iv and measured upto 24 hrs by LC-MS/MS analysis; assay type: ADME, organism-based; conditions: read-out: K(p,uu,brain)
[8] = Tmax in CD-1 mouse plasma at 3 mg/kg, po and measured upto 24 hrs by LC-MS/MS analysis; assay type: ADME, organism-based; summary of the method: as §3
[9] = Solubility of compound in FaSSIF; assay type: ADME
[10] = Drug uptake in plasma of haloperidol-induced catalepsy Sprague-Dawley rat model at 0.3 to 30 mg/kg,po; assay type: ADME, organism-based; conditions: in vivo, dose 0.3-30 mg/kg
Summary of the method: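 Rats were given haloperidol 1.5 mg/kg i.p. to induce catalepsy and dosed orally at 0.3–30 mg/kg, N = 8–10 per group. Total plasma and CSF concentrations were measured alongside the catalepsy read-out. Satellite rats were used for PK in the time-course study.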

[11] = Brain to plasma permeability coefficient, Kp in Sprague-Dawley rat at 0.2 mg/kg, iv and measured upto 24 hrs by LC-MS/MS analysis; assay type: ADME, organism-based
Summary of the method: (§4)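 Total brain to total plasma partition coefficient (Kp) measured in mouse, SD rat and cynomolgus monkey. The unbound ratio (Kp,uu) was corrected with brain homogenate binding. Values are means of two to three animals.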

[12] = AUC (0 to infinity) in Sprague-Dawley rat at 3 mg/kg, po and measured upto 24 hrs by LC-MS/MS analysis; assay type: ADME, organism-based; design: time < 24 hrs, dose 3 mg/kg, route po; conditions: in vivo
Summary of the method: (§5)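 Single oral 3 mg/kg dose in mouse, SD rat, beagle dog and cynomolgus monkey. Total plasma exposure after the oral dose gave Cmax, Tmax, AUC0-inf and F. Values are means of two to three animals.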

Rattus norvegicus [13] = test: Reversal of haloperidol-induced catalepsy Sprague-Dawley rat model at 0.3 to 30 mg/kg,po and measured upto 6 hrs; assay type: functional, organism-based; conditions: dose 0.3-30 mg/kg
Summary of the method: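 Time course in the haloperidol (1.5 mg/kg i.p.) catalepsy model in rats after a single 30 mg/kg oral dose, followed for up to 6 h. Satellite rats dosed in parallel gave plasma and CSF exposures.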

[14] = Elimination half life in CD-1 mouse plasma at 1 mg/kg, iv and measured upto 24 hrs by LC-MS/MS analysis; assay type: ADME, organism-based; conditions: read-out: beta t1/2 (converted); summary of the method: as §1
[15] = Elimination half life in Cynomolgus monkey at 0.2 mg/kg, iv and measured upto 24 hrs by LC-MS/MS analysis; assay type: ADME, organism-based, Macaca fascicularis; conditions: in vivo, read-out: beta t1/2 (converted); summary of the method: as §1
[16] = Cmax in Sprague-Dawley rat at 10 mg/kg, po administered as spray-dried dispersion formulation and measured after 24 hrs by LC-MS/MS analysis; assay type: ADME, organism-based; design: dose 10 mg/kg, time 24 hrs, route po; conditions: in vivo; summary of the method: as §2
Rattus norvegicus [17] = test: Reversal of haloperidol-induced catalepsy Sprague-Dawley rat model assessed as minimum effective dose administered orally; assay type: functional; conditions: route po, read-out: MED
Summary of the method: (§6)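 Sprague-Dawley rats received haloperidol 1.5 mg/kg i.p. to induce catalepsy, with the compound dosed orally at 0.3–30 mg/kg. Groups were 8–10 rats and compared with vehicle + haloperidol (p < 0.05). MED = lowest oral dose giving significant reversal.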

[18] = Clearance in Sprague-Dawley rat plasma at 0.2 mg/kg, iv and measured upto 24 hrs by LC-MS/MS analysis; assay type: ADME, organism-based; summary of the method: as §1
Cytochrome P450 3A4 [19] = molecular target: T1, Cytochrome P450 3A4; test: Induction of CYP3A4 in human hepatocytes; assay type: ADME, cell-based
Summary of the method: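 CYP1A2, 2B6 and 3A4 induction measured in human hepatocytes.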

Rattus norvegicus [20] = test: Reversal of haloperidol-induced catalepsy Sprague-Dawley rat model at 0.3 to 30 mg/kg,po; assay type: functional, organism-based; conditions: dose 0.3-30 mg/kg; summary of the method: as §6
[21] = AUC in Sprague-Dawley rat at 30 mg/kg, po administered as spray-dried dispersion formulation and measured after 24 hrs by LC-MS/MS analysis; assay type: ADME, organism-based; design: dose 30 mg/kg, time 24 hrs, route po; conditions: in vivo; summary of the method: as §2
[22] = Metabolic stability in human liver microsomes assessed as intrinsic clearance at 1 uM preincubated for 5 mins followed by NADPH addition and measured for 45 mins by LC/MS/MS analysis; assay type: ADME, Microsome; conditions: time 50 min, read-out: CLH
[23] = Clearance in Cynomolgus monkey plasma at 0.2 mg/kg, iv and measured upto 24 hrs by LC-MS/MS analysis; assay type: ADME, organism-based, Macaca fascicularis; summary of the method: as §1
[24] = Unbound drug concentration in Sprague-Dawley rat brain at 0.2 mg/kg, iv and measured upto 24 hrs by LC-MS/MS analysis; assay type: ADME, organism-based
[25] = Elimination half life in Beagle dog at 0.5 mg/kg, iv and measured upto 24 hrs by LC-MS/MS analysis; assay type: ADME, organism-based, Canis lupus familiaris; conditions: in vivo, read-out: beta t1/2 (converted); summary of the method: as §1
Kv1.5 = Kv1.5 (Homo sapiens, UniProt P22460); test: Inhibition of Kv1.5 (unknown origin) at 10 uM; assay type: toxicity
Sequence of Kv1.5 (P22460 whole entry): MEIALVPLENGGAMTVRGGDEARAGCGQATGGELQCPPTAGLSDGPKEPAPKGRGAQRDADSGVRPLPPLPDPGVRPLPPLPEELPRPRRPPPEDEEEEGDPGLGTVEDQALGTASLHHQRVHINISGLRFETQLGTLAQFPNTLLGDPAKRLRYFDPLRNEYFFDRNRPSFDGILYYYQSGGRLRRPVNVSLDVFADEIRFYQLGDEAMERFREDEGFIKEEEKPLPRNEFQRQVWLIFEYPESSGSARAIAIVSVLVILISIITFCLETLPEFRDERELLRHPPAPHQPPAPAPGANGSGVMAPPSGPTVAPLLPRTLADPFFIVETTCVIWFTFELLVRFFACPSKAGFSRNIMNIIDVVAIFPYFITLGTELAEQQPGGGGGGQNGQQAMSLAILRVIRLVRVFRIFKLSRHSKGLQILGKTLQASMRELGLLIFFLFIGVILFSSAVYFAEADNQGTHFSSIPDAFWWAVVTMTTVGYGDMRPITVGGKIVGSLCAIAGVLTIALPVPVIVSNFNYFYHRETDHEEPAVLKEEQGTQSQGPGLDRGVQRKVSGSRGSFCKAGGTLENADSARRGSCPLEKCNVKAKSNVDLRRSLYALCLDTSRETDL
Summary of the method: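 Cardiac ion channel electrophysiology (functional EP) panel, with percent inhibition measured at 10 μM.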

[26] = Protein binding in cynomolgus monkey plasma assessed as fraction unbound incubated for 4 hrs by equilibrium dialysis based LC/MS/MS analysis; assay type: ADME, cell-free, Macaca fascicularis
[27] = Cmax in Cynomolgus monkey at 3 mg/kg, po and measured upto 24 hrs by LC-MS/MS analysis; assay type: ADME, organism-based, Macaca fascicularis; design: dose 3 mg/kg, time < 24 hrs, route po; conditions: in vivo
Summary of the method: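 Single oral 3 mg/kg dose in mouse, SD rat, beagle and cyno. Cmax is the peak total plasma concentration. Values are means of two to three animals.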

[28] = AUC (0 to infinity) in Beagle dog at 3 mg/kg, po and measured upto 24 hrs by LC-MS/MS analysis; assay type: ADME, organism-based, Canis lupus familiaris; design: time < 24 hrs, dose 3 mg/kg, route po; conditions: in vivo; summary of the method: as §5
[29] = Brain to plasma permeability coefficient, Kp in cynomolgus monkey at 0.2 mg/kg, iv and measured upto 1 hrs by LC-MS/MS analysis; assay type: ADME, organism-based, Macaca fascicularis; summary of the method: as §4
[30] = molecular target: Nuclear receptor subfamily 1 group I member 2 (Rattus norvegicus, UniProt Q9R1A7); test: Activation of rat PXR
Sequence of Nuclear receptor subfamily 1 group I member 2 (Q9R1A7 whole entry): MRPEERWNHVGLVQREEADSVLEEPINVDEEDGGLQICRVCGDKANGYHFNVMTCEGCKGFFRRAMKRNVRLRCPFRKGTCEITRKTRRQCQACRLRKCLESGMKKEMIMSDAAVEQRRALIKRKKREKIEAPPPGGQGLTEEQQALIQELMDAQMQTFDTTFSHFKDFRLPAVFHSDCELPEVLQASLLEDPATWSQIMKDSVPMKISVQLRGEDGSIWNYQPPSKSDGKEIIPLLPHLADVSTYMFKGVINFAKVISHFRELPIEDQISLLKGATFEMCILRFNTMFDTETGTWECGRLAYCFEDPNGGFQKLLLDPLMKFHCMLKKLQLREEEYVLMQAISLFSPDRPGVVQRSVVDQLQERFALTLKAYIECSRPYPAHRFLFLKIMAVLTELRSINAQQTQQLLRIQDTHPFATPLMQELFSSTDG

## FC(F)(F)c1nccc2cc(Nc3n[nH]c4ncccc34)ccc12
[1]
  clearance: 31.6 mL/min/kg
[2]
  AUC at 24 h: 23.7 µM·h
[3]
  Tmax: 2 h
[4]
  bioavailability: 79%
[5]
  Tmax: 6 h
Cytochrome P450 3A4 [6]
  IC50: > 30 µM
[7]
  Kp uu at 24 h: 0.16
[8]
  Tmax: 0.42 h
[9]
  solubility: < 5 µg/mL
[10]
  concentration: 322 nM
[11]
  Kp at 24 h: 1.51
[12]
  AUC(0-inf): 9.66 µM·h
Rattus norvegicus [13]
  Activity: Active
[14]
  half-life: 2.98 h
[15]
  half-life: 3.98 h
[16]
  Cmax: 2050 nM
Rattus norvegicus [17]
  minimal effective dose: 1 mg/kg
[18]
  clearance: 37.7 mL/min/kg
Cytochrome P450 3A4 [19]
  Activity: Not Active
Rattus norvegicus [20]
  Activity: Dose-Dependent Effect
[21]
  AUC at 24 h: 83.9 µM·h
[22]
  CLint scaled at 1 µM: 9.1 mL/min/kg
[23]
  clearance: 17.1 mL/min/kg
[24]
  fraction unbound at 24 h: > 0.001
[25]
  half-life: 2.95 h
Kv1.5
  inhibition at 10 µM: < 50%
[26]
  fraction unbound at 4 h: 0.016
[27]
  Cmax: 260 nM
[28]
  AUC(0-inf): 1.82 µM·h
[29]
  Kp at 1 h: 1.24
[30]
  Activity: Not Active
